Assay results from ChEMBL document CHEMBL3992538, “Hybrids of thienopyrimidinones and thiouracils as anti-tubercular agents: SAR and docking studies” (Eur J Med Chem, 2017).
Values after ≈ are worked out from the molar mass of the structure shown.

Experiments:
[1] = Selectivity index, ratio of GI50 for human A549 cells to MIC for active stage of Mycobacterium tuberculosis H37Ra ATCC 25177; assay type: toxicity; details: read-out: Selectivity Index
How it was run: (§1)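 Selectivity index is the cytotoxic GI50 against the named human cell line divided by the antimycobacterial value. Activity counted as specific when SI >10.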

[2] = Selectivity index, ratio of GI50 for human PANC1 cells to MIC for active stage of Mycobacterium tuberculosis H37Ra ATCC 25177 infected in human THP1 cells; assay type: toxicity, cell-based; details: PANC-1 cells, read-out: Selectivity Index; how it was run: as §1
[3] = test system: Mycobacterium tuberculosis; assay: Antitubercular activity against dormant stage of Mycobacterium tuberculosis H37Ra ATCC 25177 after 12 days by XTT reduction menadione assay; assay type: functional; details: H37Ra ATCC 25177, 288 h
How it was run: (§2)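 M. tuberculosis H37Ra (ATCC 25177), grown to log phase (OD 1.0) in M. pheli medium from -70°C stock, subcultured once before inoculation. Incubation 8 days (active) or 12 days (dormant). XRMA read-out as absorbance at 470 nm.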

[4] = test system: Mycobacterium tuberculosis; assay: Antitubercular activity against active stage of Mycobacterium tuberculosis H37Ra ATCC 25177 infected in human THP1 cells after 8 days by nitrate reductase assay; assay type: functional; details: H37Ra ATCC 25177, 192 h
How it was run: (§3)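 Ex vivo test of H37Ra in THP-1 cells by nitrate reductase assay, absorbance read at 540 nm. Active stage incubated 8 days and dormant stage 12 days. H37Ra (ATCC 25177) grown in M. pheli medium to OD 1.0 and subcultured once from -70°C stock.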

[5] = test system: Mycobacterium tuberculosis; assay: Antitubercular activity against dormant stage of Mycobacterium tuberculosis H37Ra ATCC 25177 infected in human THP1 cells after 12 days by nitrate reductase assay; assay type: functional; details: H37Ra ATCC 25177, 288 h; how it was run: as §3
[6] = Cytotoxicity against human HeLa cells assessed as growth inhibition by MTT assay; assay type: cell-based
How it was run: (§4)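 MTT assay in duplicate on THP-1 leukaemia, A549 lung adenocarcinoma, PANC-1 pancreatic adenocarcinoma and HeLa cervical carcinoma cells, all obtained from ECCC.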

[7] = Selectivity index, ratio of GI50 for human HeLa cells to MIC for active stage of Mycobacterium tuberculosis H37Ra ATCC 25177 infected in human THP1 cells; assay type: toxicity, cell-based; details: read-out: Selectivity Index; how it was run: as §1
[8] = Cytotoxicity against human PANC1 cells assessed as growth inhibition by MTT assay; assay type: cell-based; details: PANC-1 cells; how it was run: as §4
[9] = Cytotoxicity against human THP1 cells assessed as growth inhibition by MTT assay; assay type: cell-based; details: THP-1 cells; how it was run: as §4
[10] = Selectivity index, ratio of GI50 for human A549 cells to MIC for dormant stage of Mycobacterium tuberculosis H37Ra ATCC 25177 infected in human THP1 cells; assay type: toxicity, cell-based; details: read-out: Selectivity Index; how it was run: as §1
[11] = Selectivity index, ratio of GI50 for human PANC1 cells to MIC for dormant stage of Mycobacterium tuberculosis H37Ra ATCC 25177 infected in human THP1 cells; assay type: toxicity, cell-based; details: PANC-1 cells, read-out: Selectivity Index; how it was run: as §1
[12] = Selectivity index, ratio of GI50 for human HeLa cells to MIC for active stage of Mycobacterium tuberculosis H37Ra ATCC 25177; assay type: toxicity, cell-based; details: read-out: Selectivity Index; how it was run: as §1
[13] = Selectivity index, ratio of GI50 for human HeLa cells to MIC for dormant stage of Mycobacterium tuberculosis H37Ra ATCC 25177 infected in human THP1 cells; assay type: toxicity, cell-based; details: read-out: Selectivity Index; how it was run: as §1
[14] = Selectivity index, ratio of GI50 for human PANC1 cells to MIC for active stage of Mycobacterium tuberculosis H37Ra ATCC 25177; assay type: toxicity; details: PANC-1 cells, read-out: Selectivity Index; how it was run: as §1
[15] = Selectivity index, ratio of GI50 for human HeLa cells to MIC for dormant stage of Mycobacterium tuberculosis H37Ra ATCC 25177; assay type: toxicity, cell-based; details: read-out: Selectivity Index; how it was run: as §1
[16] = Selectivity index, ratio of GI50 for human A549 cells to MIC for dormant stage of Mycobacterium tuberculosis H37Ra ATCC 25177; assay type: toxicity; details: read-out: Selectivity Index; how it was run: as §1
[17] = Selectivity index, ratio of GI50 for human A549 cells to MIC for active stage of Mycobacterium tuberculosis H37Ra ATCC 25177 infected in human THP1 cells; assay type: toxicity, cell-based; details: read-out: Selectivity Index; how it was run: as §1
[18] = Cytotoxicity against human A549 cells assessed as growth inhibition by MTT assay; assay type: cell-based; how it was run: as §4
[19] = test system: Mycobacterium tuberculosis; assay: Antitubercular activity against active stage of Mycobacterium tuberculosis H37Ra ATCC 25177 after 8 days by XTT reduction menadione assay; assay type: functional; details: H37Ra ATCC 25177, 192 h; how it was run: as §2
[20] = Selectivity index, ratio of GI50 for human PANC1 cells to MIC for dormant stage of Mycobacterium tuberculosis H37Ra ATCC 25177; assay type: toxicity; details: PANC-1 cells, read-out: Selectivity Index; how it was run: as §1

SMILES | selectivity ratio [1] | selectivity ratio [2] | MIC [3] [µg/mL] | MIC [4] [µg/mL] | MIC [5] [µg/mL] | GI50 [6] [µg/mL] | selectivity ratio [7] | GI50 [8] [µg/mL] | GI50 [9] [µg/mL] | selectivity ratio [10] | selectivity ratio [11] | selectivity ratio [12] | selectivity ratio [13] | selectivity ratio [14] | selectivity ratio [15] | selectivity ratio [16] | selectivity ratio [17] | GI50 [18] [µg/mL] | MIC [19] [µg/mL] | selectivity ratio [20]
COc1cc(-c2nc(SCCCn3cnc4sc5c(c4c3=O)CCCC5)n(C)c(=O)c2C#N)cc(OC)c1OC | 3 | 1 | 26.1 (≈ 45 µM) | 26.9 (≈ 46.4 µM) | 21.5 (≈ 37.1 µM) | 70.7 (≈ 122 µM) | 3 | 24.8 (≈ 42.8 µM) | 89.7 (≈ 155 µM) | 4 | 1 | 3 | 3 | 1 | 3 | 4 | 4 | 95.7 (≈ 165 µM) | 27.9 (≈ 48.1 µM) | 1
COc1cc(-c2nc(SCCCn3cnc4sc5c(c4c3=O)CCCC5)[nH]c(=O)c2C#N)cc(OC)c1OC | 4 | 2 | 23.4 (≈ 41.4 µM) | 28.8 (≈ 50.9 µM) | 26.1 (≈ 46.1 µM) | 55.7 (≈ 98.5 µM) | 2 | 52.8 (≈ 93.3 µM) | 97.6 (≈ 173 µM) | 3 | 2 | 2 | 2 | 2 | 2 | 4 | 3 | 91.4 (≈ 162 µM) | 25.4 (≈ 44.9 µM) | 2
CCCCCc1cc2c(=O)n(CCCSc3nc(-c4cc(OC)c(OC)c(OC)c4)c(C#N)c(=O)[nH]3)cnc2s1 | > 3 | > 2 | 12.3 (≈ 21.1 µM) | > 30 | 9.8 (≈ 16.8 µM) | 75.8 (≈ 130 µM) | 3 | 72.8 (≈ 125 µM) | > 100 | > 10 | > 7 | 3 | 8 | > 2 | 6 | > 8 | > 3 | > 100 | > 30 | > 6
CCCCCCc1cc2c(=O)n(CCCSc3nc(-c4cc(OC)c(OC)c(OC)c4)c(C#N)c(=O)[nH]3)cnc2s1 | 3 | 1 | 8.7 (≈ 14.6 µM) | > 30 | 7.1 (≈ 11.9 µM) | 67 (≈ 112 µM) | 2 | 28.1 (≈ 47.2 µM) | 54.3 (≈ 91.1 µM) | 13 | 4 | 2 | 9 | 1 | 8 | 10 | < 3 | 90.2 (≈ 151 µM) | > 30 | 3
CCCCCn1c(SCCCn2cnc3sc4c(c3c2=O)CCCC4)nc(-c2cc(OC)c(OC)c(OC)c2)c(C#N)c1=O | > 3 | > 3 | > 30 | > 30 | > 30 | 73 (≈ 115 µM) | 2 | > 100 | > 100 | > 3 | > 3 | 2 | 2 | > 3 | 2 | > 3 | > 3 | > 100 | > 30 | > 3
CCCCCCc1cc2c(=O)n(CCSc3nc(-c4cc(OC)c(OC)c(OC)c4)c(C#N)c(=O)[nH]3)cnc2s1 | 6 | 2 | 19.1 (≈ 32.8 µM) | 17.1 (≈ 29.4 µM) | 18.8 (≈ 32.3 µM) | 76.3 (≈ 131 µM) | 4 | 36.5 (≈ 62.7 µM) | 96.4 (≈ 166 µM) | 5 | 2 | 5 | 4 | 2 | 4 | 5 | 6 | 96.8 (≈ 166 µM) | 15.6 (≈ 26.8 µM) | 2
CCCCCCCc1cc2c(=O)n(CCSc3nc(-c4cc(OC)c(OC)c(OC)c4)c(C#N)c(=O)[nH]3)cnc2s1 | 7 | 6 | 17.1 (≈ 28.7 µM) | 11.1 (≈ 18.6 µM) | 13.6 (≈ 22.8 µM) | 75.4 (≈ 127 µM) | 7 | 72.6 (≈ 122 µM) | 88.1 (≈ 148 µM) | 6 | 5 | 7 | 6 | 7 | 4 | 5 | 7 | 79.7 (≈ 134 µM) | 11.1 (≈ 18.6 µM) | 4
CCCCCCCc1cc2c(=O)n(CCCSc3nc(-c4cc(OC)c(OC)c(OC)c4)c(C#N)c(=O)[nH]3)cnc2s1 | 3 | 3 | 7.6 (≈ 12.5 µM) | > 30 | 6.91 (≈ 11.3 µM) | 76.1 (≈ 125 µM) | 3 | > 100 | 68.2 (≈ 112 µM) | 13 | > 14 | 3 | 11 | 3 | 10 | 12 | < 3 | 90.5 (≈ 148 µM) | > 30 | > 13
CCCc1cc2c(=O)n(CCCSc3nc(-c4cc(OC)c(OC)c(OC)c4)c(C#N)c(=O)[nH]3)cnc2s1 | > 3 | > 3 | 19.1 (≈ 34.5 µM) | > 30 | 11.9 (≈ 21.5 µM) | 52.5 (≈ 94.8 µM) | 2 | > 100 | > 100 | > 8 | > 8 | 2 | 4 | > 3 | 3 | > 5 | > 3 | > 100 | > 30 | > 5
CCCCCCCCn1c(SCCCn2cnc3sc4c(c3c2=O)CCCC4)nc(-c2cc(OC)c(OC)c(OC)c2)c(C#N)c1=O | > 3 | > 3 | > 30 | > 30 | > 30 | > 100 | > 3 | > 100 | > 100 | > 3 | > 3 | > 3 | > 3 | > 3 | > 3 | > 3 | > 3 | > 100 | > 30 | > 3
